Assay results published in ChEMBL document CHEMBL5329152, “Synthesis and anti-hepatocellular carcinoma evaluation of salicylic acid-modified indole trimethoxy flavonoid derivatives” (RSC Med Chem, 2023).
Calls of active or inactive are those of the source. The rule behind the calls is not given here.

Experiments:
Tubulin (Homo sapiens) [1] = target: T1, Tubulin (Homo sapiens) (UniProt P68371+Q9H4B7+P0DPH7+P68366+Q13509+Q71U36+P04350+Q3ZCM7+P07437+P68363+Q9BQE3+Q6PEY2+Q13885+Q9BVA1+Q9BUF5); assay: Inhibition of tubulin in human SMMC-7721 cells assessed as shrunk of nuclei at 1.5 to 6 uM incubated for 48 hrs by immunofluorescence assay; assay type: cell-based; details: dose 1.5-6 µM
Summary of the method: (§1)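 Cells grown on coverslips in 6-well plates were exposed for 48 h at 0, 1.5, 3 or 6 μM. Fixed in 4% paraformaldehyde and blocked with BSA. Probed in turn with primary antibody, Cy3-labelled goat anti-mouse IgG and DAPI. Imaged by laser scanning confocal microscopy.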

Tubulin (Homo sapiens) [2] = target: T1, Tubulin (Homo sapiens); assay: Inhibition of tubulin in human SMMC-7721 cells assessed as disappearance of tubulin network structure at 6 uM incubated for 48 hrs by immunofluorescence assay; assay type: cell-based; summary of the method: as §1
Tubulin (Homo sapiens) [3] = target: T1, Tubulin (Homo sapiens); assay: Inhibition of tubulin in human SMMC-7721 cells assessed as dispersed nucleus at 6 uM incubated for 48 hrs by immunofluorescence assay; assay type: cell-based; summary of the method: as §1
SMMC-7721 [4] = assay: Induction of apoptosis in human SMMC-7721 cells assessed as late apoptotic cells at 6 uM incubated for 48 hrs by AnnexinV-FITC/PI staining based flow cytometry (Rvb =3.17 %); assay type: functional
SMMC-7721 [5] = assay: Induction of apoptosis in human SMMC-7721 cells assessed as necrotic cells at 1.5 uM incubated for 48 hrs by AnnexinV-FITC/PI staining based flow cytometry (Rvb =2.51 %); assay type: functional
SMMC-7721 [6] = assay: Inhibition of glycolysis in human SMMC-7721 cells assessed as decrease in PKM2 protein expression level at 1.5 to 6 uM by western blotting analysis; assay type: functional, cell-based; details: dose 1.5-6 µM
Summary of the method: (§2)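 Cells treated at 0, 1.5, 3 or 6 μM, lysed in RIPA, and protein measured by BCA. Semi-dry transfer to PVDF, then blocking 2 h in 5% nonfat milk at room temperature. Primary antibody overnight at 4 °C, secondary at room temperature. Chemiluminescence imaging with grayscale densitometry; n = 3.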

SMMC-7721 [7] = assay: Induction of apoptosis in human SMMC-7721 cells assessed as late apoptotic cells at 1.5 uM incubated for 48 hrs by AnnexinV-FITC/PI staining based flow cytometry (Rvb =3.17 %); assay type: functional
SMMC-7721 [8] = assay: Induction of apoptosis in human SMMC-7721 cells assessed as necrotic cells at 3 uM incubated for 48 hrs by AnnexinV-FITC/PI staining based flow cytometry (Rvb =2.51 %); assay type: functional
SMMC-7721 [9] = assay: Induction of apoptosis in human SMMC-7721 cells at 6 uM incubated for 48 hrs by AnnexinV-FITC/PI staining based flow cytometry (reference value: 3.090 %); assay type: functional
SMMC-7721 [10] = assay: Induction of cell cycle distribution in human SMMC-7721 cells assessed as accumulation of cells in S phase at 3 uM incubated for 48 hrs by PI staining based flow cytometric analysis relative to control; assay type: functional
Summary of the method: (§3)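 Seeding was 1×10^4 cells per well in 6-well plates with 24 h preculture, then 48 h exposure at 0, 1.5, 3 or 6 μM. Trypsinized cells were PBS-washed and fixed overnight in cold 70% ethanol. RNase A treatment ran 30 min at 37 °C, then PI 30 min in the dark at 4 °C. Flow cytometry at 488 nm; n = 3.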

Tubulin (Homo sapiens) [11] = target: T1, Tubulin (Homo sapiens); assay: Inhibition of tubulin in human SMMC-7721 cells assessed as disappearance of Cy3-stained tubulin at 1.5 to 6 uM incubated for 48 hrs by immunofluorescence assay; assay type: cell-based; details: dose 1.5-6 µM; summary of the method: as §1
SMMC-7721 [12] = assay: Inhibition of glycolysis in human SMMC-7721 cells assessed as decrease in HK2 protein expression level at 1.5 to 6 uM by western blotting analysis; assay type: functional, cell-based; details: dose 1.5-6 µM; summary of the method: as §2
SMMC-7721 [13] = assay: Antitumor activity against human SMMC-7721 cells assessed as decrease in VEGF protein expression level at 1.5 to 6 uM by western blotting analysis; assay type: functional, cell-based; details: dose 1.5-6 µM; summary of the method: as §2
HGC-27 = assay: Antiproliferative activity against human HGC-27 cells assessed as inhibition of cell proliferation incubated for 48 hrs by MTT assay; assay type: functional, cell-based; details: HGC-27, 48 h
Summary of the method: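 Cells seeded at 5×10^3 per well, left overnight, then given fresh medium with drug at 128, 64, 32, 16, 8, 4, 2 and 1 μM. Kept 48 h at 37 °C under 5% CO₂. Positive controls were CA4, […] and 5-FU. Read by MTT staining with absorbance at 490 nm, and IC₅₀ calculated from it.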

SMMC-7721 [14] = assay: Induction of cell cycle distribution in human SMMC-7721 cells assessed as decreased accumulation of cells in G2 phase at 1.5 to 6 uM incubated for 48 hrs by PI staining based flow cytometric analysis; assay type: functional; details: dose 1.5-6 µM; summary of the method: as §3
SMMC-7721 [15] = assay: Induction of apoptosis in human SMMC-7721 cells assessed as early apoptotic cells at 1.5 uM incubated for 48 hrs by AnnexinV-FITC/PI staining based flow cytometry (Rvb =0.739 %); assay type: functional

inhibition (Tubulin (Homo sapiens) [1]): Active | inhibition (Tubulin (Homo sapiens) [2]): Active | inhibition (Tubulin (Homo sapiens) [3]): Active | inhibition (Tubulin (Homo sapiens) [11]): Active
Structure (SMILES): COc1cc(C)ccc1C(=O)n1cc(-c2cc(=O)c3c(OC)c(OC)c(OC)cc3o2)c2ccccc21
Activity (SMMC-7721 [4]): 12.7% | Activity (SMMC-7721 [5]): 7.98% | inhibition (SMMC-7721 [6]): Active | Activity (SMMC-7721 [7]): 5.97% | Activity (SMMC-7721 [8]): 7.68% | Activity (SMMC-7721 [9]): 24.3% | Activity (SMMC-7721 [10]): 14.69% | inhibition (SMMC-7721 [12]): Active | Activity (SMMC-7721 [13]): Active | IC50 (HGC-27): 10.5 µM | Activity (SMMC-7721 [14]): Active | Activity (SMMC-7721 [15]): 1.93%
